Calls of active or inactive are those of the source. No cut-off for these calls is given here.
What was measured:
[1] = tested on: MOLT-4; experiment: Cytotoxicity against human MOLT4 cells assessed as cell growth at 10 uM after 48 hrs by SRB assay; type: functional; details: MOLT-4, 48 h, read-out: Activity
How it was run: (§1)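 NCI primary single-dose screen at 10^-5 M against the full panel of about 60 human tumor cell lines. Cells were in RPMI-1640 with 5% fetal calf serum and 2 mM L-glutamine and preincubated 24 h. Compound was given in DMSO with 48 h exposure. Growth was estimated by sulforhodamine B protein assay.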

[2] = tested on: EKVX; experiment: Cytotoxicity against human EKVX cells assessed as cell growth at 10 uM after 48 hrs by SRB assay; type: functional; details: read-out: Activity
How it was run: (§2)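 NCI primary single-dose screen at 10^-5 M against the ~60 human tumour cell line panel. Cells grown in RPMI-1640 with 5% fetal calf serum and 2 mM L-glutamine and pre-incubated 24 h before compound addition. Compound added from DMSO solution with 48 h exposure. Growth read by sulforhodamine B protein staining.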

[3] = tested on: HOP-62; experiment: Cytotoxicity against human HOP62 cells assessed as cell growth at 10 uM after 48 hrs by SRB assay; type: functional; details: HOP-62, 48 h, read-out: Activity; how it was run: as §2
[4] = tested on: NCI-H226; experiment: Cytotoxicity against human NCI-H226 cells assessed as cell growth at 10 uM after 48 hrs by SRB assay; type: functional; details: NCI-H226, 48 h, read-out: Activity; how it was run: as §1
[5] = tested on: NCI-H23; experiment: Cytotoxicity against human NCI-H23 cells assessed as cell growth at 10 uM after 48 hrs by SRB assay; type: functional; details: NCI-H23, 48 h, read-out: Activity; how it was run: as §1
[6] = tested on: LOX IMVI; experiment: Cytotoxicity against human LOXIMVI cells assessed as cell growth at 10 uM after 48 hrs by SRB assay; type: functional; details: read-out: Activity; how it was run: as §1
[7] = tested on: SK-MEL-2; experiment: Cytotoxicity against human SK-MEL-2 cells assessed as cell growth at 10 uM after 48 hrs by SRB assay; type: functional; details: SK-MEL-2, 48 h, read-out: Activity
How it was run: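 NCI primary one-dose screen at 10^-5 M against the full panel of about 60 human tumour cell lines, run to the NCI Drug Evaluation Branch protocol.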

[8] = tested on: ACHN; experiment: Cytotoxicity against human ACHN cells assessed as cell growth at 10 uM after 48 hrs by SRB assay; type: functional; details: read-out: Activity; how it was run: as §2
[9] = tested on: RXF 393; experiment: Cytotoxicity against human RXF393 cells assessed as cell growth at 10 uM after 48 hrs by SRB assay; type: functional; details: RXF 393, 48 h, read-out: Activity; how it was run: as §1
[10] = tested on: Hs-578T; experiment: Cytotoxicity against human Hs578T cells assessed as cell growth at 10 uM after 48 hrs by SRB assay; type: functional; details: read-out: Activity; how it was run: as §2
[11] = tested on: RPMI-8226; experiment: Cytotoxicity against human RPMI8226 cells after 48 hrs by SRB assay; type: functional; details: RPMI-8226, 48 h
How it was run: (§3)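 NCI five-dose screen on the ~60-line human tumor panel. Cells grown in RPMI-1640 with 5% fetal calf serum and 2 mM L-glutamine, seeded at line-dependent density and preincubated 24 h. Compound added from DMSO at 10-fold dilutions from 10^-4 to 10^-8 M, continuous exposure 48 h. Growth read by sulforhodamine B protein stain. GI50, TGI and LC50 derived per line.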

[12] = tested on: HOP-92; experiment: Cytotoxicity against human HOP92 cells after 48 hrs by SRB assay; type: functional; details: HOP-92, 48 h
How it was run: (§4)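 NCI ~60-line panel in RPMI-1640 with 5% fetal calf serum and 2 mM L-glutamine, pre-incubated 24 h. Compound in DMSO tested at five 10-fold concentrations (10^-4 to 10^-8 M) with 48 h continuous exposure. Growth measured by sulforhodamine B protein assay. GI50 (50% net growth inhibition), TGI (total inhibition) and LC50 (50% net cell death) derived from dose-response.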

[13] = tested on: NCI-H226; experiment: Cytotoxicity against human NCI-H226 cells after 48 hrs by SRB assay; type: functional; details: NCI-H226, 48 h; how it was run: as §3
[14] = tested on: KM12; experiment: Cytotoxicity against human KM12 cells after 48 hrs by SRB assay; type: functional; details: KM12, 48 h; how it was run: as §3
[15] = tested on: SF-295; experiment: Cytotoxicity against human SF295 cells after 48 hrs by SRB assay; type: functional; details: SF-295, 48 h; how it was run: as §3
[16] = tested on: SF-539; experiment: Cytotoxicity against human SF539 cells after 48 hrs by SRB assay; type: functional; details: SF-539, 48 h; how it was run: as §3
[17] = tested on: Malme-3M; experiment: Cytotoxicity against human MALME-3M cells after 48 hrs by SRB assay; type: functional; how it was run: as §3
[18] = tested on: MDA-MB-435; experiment: Cytotoxicity against human MDA-MB-435 cells after 48 hrs by SRB assay; type: functional; details: MDA-MB-435, 48 h; how it was run: as §3
[19] = tested on: NCI/ADR-RES; experiment: Cytotoxicity against human NCI/ADR-RES cells after 48 hrs by SRB assay; type: functional; how it was run: as §3
[20] = tested on: A498; experiment: Cytotoxicity against human A498 cells after 48 hrs by SRB assay; type: functional; details: A498, 48 h; how it was run: as §4
[21] = tested on: CAKI-1; experiment: Cytotoxicity against human Caki1 cells after 48 hrs by SRB assay; type: functional; details: CAKI-1, 48 h; how it was run: as §4
[22] = tested on: MCF7; experiment: Cytotoxicity against human MCF7 cells after 48 hrs by SRB assay; type: functional; details: MCF7, 48 h; how it was run: as §3
[23] = tested on: BT-549; experiment: Cytotoxicity against human BT549 cells after 48 hrs by SRB assay; type: functional; details: BT-549, 48 h; how it was run: as §4
[24] = tested on: MDA-MB-435; experiment: Antitumor activity against human MDA-MB-435 cells implanted in mouse dosed qd for 4 days by formazan dye-based hollow fiber assay; type: functional, organism-based
How it was run: (§5)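 Cells grown inside polyvinylidene fluoride hollow fibers; each line implanted into both intraperitoneal and subcutaneous compartments in mice. Compound given ip at two doses on a QD x 4 schedule. Fibers then recovered and viable cell mass measured by formazan dye conversion. Scored 2 per dose giving ≥50% reduction in viable cell mass (%T/C 50).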

[25] = tested on: OVCAR-5; experiment: Antitumor activity against human OVCAR5 cells implanted in mouse dosed qd for 4 days by formazan dye-based hollow fiber assay; type: functional, organism-based; how it was run: as §5
[26] = tested on: COLO 205; experiment: Antitumor activity against human COLO205 cells implanted in mouse dosed qd for 4 days by formazan dye-based hollow fiber assay; type: functional, organism-based; how it was run: as §5

CCc1ccc(-c2ccc(=O)n(-c3ccc(S(N)(=O)=O)cc3)n2)cc1
growth at 10 µM [1]: 16%
growth at 10 µM [2]: 69.1%
growth at 10 µM [3]: 59.9%
growth at 10 µM [4]: 94.1%
growth at 10 µM [5]: 59.9%
growth at 10 µM [6]: 55.1%
growth at 10 µM [7]: 1.5%
growth at 10 µM [8]: 60.3%
growth at 10 µM [9]: -31.8%
growth at 10 µM [10]: 28.6%
LC50 [11]: > 100000 nM
GI50 ([11]; read-out: GI50): 479 nM
GI50 ([11]; read-out: pGI50 (converted)): 479 nM
TGI ([11]; read-out: pTGI (converted)): 8510 nM
LC50 [12]: > 100000 nM
GI50 ([12]; read-out: GI50): 17300 nM
GI50 ([12]; read-out: pGI50 (converted)): 17400 nM
TGI ([12]; read-out: pTGI (converted)): 75900 nM
LC50 [13]: > 100000 nM
GI50 ([13]; read-out: GI50): 13500 nM
GI50 ([13]; read-out: pGI50 (converted)): 13500 nM
TGI ([13]; read-out: pTGI): > 100000 nM
LC50 (50% lethal concentration) [14]: > 100000 nM
GI50 ([14]; read-out: GI50): 486 nM
GI50 ([14]; read-out: pGI50 (converted)): 490 nM
TGI ([14]; read-out: pTGI): > 100000 nM
LC50 [15]: 75900 nM
GI50 ([15]; read-out: GI50): 554 nM
GI50 ([15]; read-out: pGI50 (converted)): 550 nM
TGI ([15]; read-out: pTGI (converted)): 17400 nM
LC50 [16]: > 100000 nM
GI50 ([16]; read-out: GI50): 1840 nM
GI50 ([16]; read-out: pGI50 (converted)): 1820 nM
TGI ([16]; read-out: pTGI (converted)): 22900 nM
LC50 [17]: 75900 nM
GI50 ([17]; read-out: GI50): 188 nM
GI50 ([17]; read-out: pGI50 (converted)): 186 nM
TGI ([17]; read-out: pTGI (converted)): 16200 nM
LC50 [18]: > 100000 nM
GI50 ([18]; read-out: GI50): 223 nM
GI50 ([18]; read-out: pGI50 (converted)): 224 nM
TGI ([18]; read-out: pTGI (converted)): 2190 nM
LC50 [19]: > 100000 nM
GI50 ([19]; read-out: GI50): 314 nM
GI50 ([19]; read-out: pGI50 (converted)): 316 nM
TGI ([19]; read-out: pTGI (converted)): 12900 nM
LC50 [20]: > 100000 nM
GI50 ([20]; read-out: GI50): 1970 nM
GI50 ([20]; read-out: pGI50 (converted)): 1950 nM
TGI ([20]; read-out: pTGI (converted)): 38000 nM
LC50 (concentration causing 50% net cell death) [21]: > 100000 nM
GI50 ([21]; read-out: GI50): 2730 nM
GI50 ([21]; read-out: pGI50 (converted)): 2750 nM
TGI ([21]; read-out: pTGI): > 100000 nM
LC50 [22]: > 100000 nM
GI50 ([22]; read-out: GI50): 615 nM
GI50 ([22]; read-out: pGI50 (converted)): 617 nM
TGI ([22]; read-out: pTGI (converted)): 19100 nM
LC50 [23]: 85100 nM
GI50 ([23]; read-out: GI50): 756 nM
GI50 ([23]; read-out: pGI50 (converted)): 759 nM
TGI ([23]; read-out: pTGI (converted)): 17800 nM
Activity [24]: inactive
Activity [25]: inactive
Activity [26]: inactive
